Each structure is given as a SMILES string. pIC50: −log10 of the molar value.

As a reminder, the pIC50 is the negative decadic logarithm of the IC50, by convention in mol/L. Read a low pIC50 as a large IC50.

Assay [1] can be described thus: Growth inhibition of HK2 cells by sulforhodamine assay. In kind it is cell-based. Particulars: Homo sapiens, HK-2.
Assay [2] deals with MCF7. Description: Growth inhibition of MCF7 cells by sulforhodamine assay. It is filed as functional, cell-based. The note with it: Homo sapiens. In a few lines: (§1)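 Cells grown in supplemented RPMI with 10% FBS at 37 °C, 5% CO2, 48 h, then exposed to increasing compound concentrations (1 mM stocks in 10% DMSO) for 24 h. Sulforhodamine B read-out after TCA fixation at A540. IC50 is the concentration halving absorbance relative to solvent control. Duplicates, at least two repetitions, means reported.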

Assay [3] deals with TK-10. Kind of assay: Growth inhibition of TK10 cells by sulforhodamine assay. In kind it is functional, cell-based. The note with it: Homo sapiens. In a few lines:
as §1

The subject of assay [4] is HT-29. Description: Cytotoxicity against human HT29 cells ATCC HTB38 in aerobic condition assessed as survival at 100 uM by sulforhodamine assay. It is filed as functional. The note with it: read-out: Activity. In a few lines: (§2)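 Cells kept in RPMI with L-glutamine, penicillin/streptomycin, non-essential amino acids (1% each) and 10% FBS, 37 °C, 5% CO2, 48 h; compound added from 1 mM stock in 10% DMSO to final 100 µM, 24 h exposure. TCA fixation 1 h at 4 °C, sulforhodamine B staining, Tris pH 10.0, A540. Survival = (T/C)×100 versus solvent control; duplicates, two repetitions averaged.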

Assay [5] relates to TK-10. Kind of assay: Cytotoxicity against human TK10 cells in aerobic condition assessed as survival at 100 uM by sulforhodamine assay. In kind it is functional. The note with it: read-out: Activity. In a few lines:
as §2

Assay [6] relates to MCF7. Kind of assay: Cytotoxicity against human MCF7 cells […] in aerobic condition assessed as survival at 100 uM by sulforhodamine assay. The note with it: read-out: Activity. It is filed as functional. The method, boiled down: as §2
For assay [7], the system named is HT-29. Description: Growth inhibition of HT29 cells by sulforhodamine assay. It is filed as functional, cell-based. Particulars: Homo sapiens. In a few lines:
as §1

`O=C(/C=C/c1ccccn1)c1ccccc1O`: the negative-log IC50 (pIC50) was 5.10 in assay [1], 5.17 in assay [2], 4.91 in assay [3] and 4.86 in assay [7]. Also, the viability at 100 µM worked out at 15% in assay [4], 1% in assay [5] and 4% in assay [6].

Consider `O=C(/C=C/c1ccccc1)c1ccccc1O` [2'-HYDROXYCHALCONE], for which the negative logarithm of the IC50 (pIC50) is 4.61 in assay [1], 4.11 in assay [2], 4.10 in assay [3] and 4.07 in assay [7]. The figures for the viability at 100 µM in assay [4], in assay [5] and in assay [6] were 14%, 0% and 3%, respectively.

Consider `COc1ccc(/C=C/C(=O)c2ccccc2)cc1` [4-METHOXY CHALCONE], for which the pIC50 is 4.63 in assay [1], 4.05 in assay [2], 4.28 in assay [3] and 4.27 in assay [7]. Also, the viability at 100 µM in assay [4] is 2%; in assay [5], 2%; in assay [6] it was 30%.

For the compound `O=C(/C=C/c1ccccc1)c1ccccc1` [CHALCONE], the pIC50 in assay [1] was 4.52; in assay [2] it was 4.20; in assay [3], 4.38; in assay [7] it was 4.15. The viability at 100 µM in assay [4] was 5%; in assay [5], 2%; in assay [6], 19%.

The record behind these values is ChEMBL document CHEMBL1147926, “Synthetic chalcones, flavanones, and flavones as antitumoral agents: biological evaluation and structure-activity relationships” (Bioorg Med Chem, 2007).
